Activity calls are given as the source filed them. The rule behind the calls is not given here.
Experiments:
[1] = system: Radical scavenging activity; assay: Antioxidant activity assessed as DPPH free radical scavenging activity at 5 to 100 uM after 30 min by spectrophotometric analysis; type: functional
How it was run: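 DPPH reduction by the compounds was read spectrophotometrically at 517 nm after 30 min. 100% DMSO served as the blank and quercetin as the reference scavenger.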

Physalis ixocarpa = assay: Herbicidal activity against Physalis ixocarpa assessed as inhibition of seed respiration during germination after 72 hr by polarographic analysis; type: functional, organism-based
Trifolium pratense [2] = assay: Herbicidal activity against Trifolium pratense var. Kenland (red clover) assessed as inhibition of seed respiration during germination after 72 hr by polarographic analysis; type: functional, organism-based; conditions: for IC50: read-out: I50
How it was run: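 Red clover seeds were exposed to the bismuthines during germination, with respiration followed over the imbibition time. Values were taken at 72 h as the concentration giving 50% inhibition of seed respiration, using means of three experiments.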

Lactuca sativa [3] = assay: Herbicidal activity against Lactuca sativa var.Roman (lettuce) seedlings assessed as inhibition of seed germination at 5 uM after 48 hr; type: functional, organism-based
Lactuca sativa [4] = assay: Herbicidal activity against Lactuca sativa var.Roman (lettuce) seedlings assessed as growth inhibition at 5 uM after 120 hr; type: functional, organism-based
Lolium multiflorum [5] = assay: Herbicidal activity against Lolium multiflorum var. Gulf (Italian ryegrass) assessed as inhibition of seed respiration during germination after 72 hr by polarographic analysis; type: functional, organism-based
Lolium multiflorum [6] = assay: Herbicidal activity against Lolium multiflorum var. Gulf (Italian ryegrass) seedlings assessed as root length rate at 10 uM after 48 hr relative to control; type: functional, organism-based
How it was run: (§1)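 Italian ryegrass seedlings grown with 0, 0.5, 1, 3, 5, 7.5 or 10 µM of each bismuthine. Shoot and root lengths were measured at 48 h and expressed as a percentage of the average untreated control length.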

Lolium multiflorum [7] = assay: Herbicidal activity against Lolium multiflorum var. Gulf (Italian ryegrass) seedlings assessed as root length rate at 7.5 uM after 48 hr relative to control; type: functional, organism-based; how it was run: as §1
Lolium multiflorum [8] = assay: Herbicidal activity against Lolium multiflorum var. Gulf (Italian ryegrass) seedlings assessed as root length rate at 5 uM after 48 hr relative to control; type: functional, organism-based; how it was run: as §1
Lolium multiflorum [9] = assay: Herbicidal activity against Lolium multiflorum var. Gulf (Italian ryegrass) seedlings assessed as root length rate at 3 uM after 48 hr relative to control; type: functional, organism-based; how it was run: as §1
Lolium multiflorum [10] = assay: Herbicidal activity against Lolium multiflorum var. Gulf (Italian ryegrass) seedlings assessed as root length rate at 1 uM after 48 hr relative to control; type: functional, organism-based; how it was run: as §1
Lolium multiflorum [11] = assay: Herbicidal activity against Lolium multiflorum var. Gulf (Italian ryegrass) seedlings assessed as root length rate at 0.5 uM after 48 hr relative to control; type: functional, organism-based; how it was run: as §1
Lolium multiflorum [12] = assay: Herbicidal activity against Lolium multiflorum var. Gulf (Italian ryegrass) seedlings assessed as shoot length rate at 10 uM after 48 hr relative to control; type: functional, organism-based; how it was run: as §1
Lolium multiflorum [13] = assay: Herbicidal activity against Lolium multiflorum var. Gulf (Italian ryegrass) seedlings assessed as shoot length rate at 5 uM after 48 hr relative to control; type: functional, organism-based; how it was run: as §1
Lolium multiflorum [14] = assay: Herbicidal activity against Lolium multiflorum var. Gulf (Italian ryegrass) seedlings assessed as shoot length rate at 7.5 uM after 48 hr relative to control; type: functional, organism-based; how it was run: as §1
Lolium multiflorum [15] = assay: Herbicidal activity against Lolium multiflorum var. Gulf (Italian ryegrass) seedlings assessed as shoot length rate at 3 uM after 48 hr relative to control; type: functional, organism-based; how it was run: as §1
Lolium multiflorum [16] = assay: Herbicidal activity against Lolium multiflorum var. Gulf (Italian ryegrass) seedlings assessed as shoot length rate at 1 uM after 48 hr relative to control; type: functional, organism-based; how it was run: as §1
Lolium multiflorum [17] = assay: Herbicidal activity against Lolium multiflorum var. Gulf (Italian ryegrass) seedlings assessed as shoot length rate at 0.5 uM after 48 hr relative to control; type: functional, organism-based; how it was run: as §1
Lactuca sativa [18] = assay: Herbicidal activity against Lactuca sativa var.Roman (lettuce) seedlings assessed as seed germination rate at 10 uM after 48 hr relative to control; type: functional, organism-based
Lactuca sativa [19] = assay: Herbicidal activity against Lactuca sativa var.Roman (lettuce) seedlings assessed as seed germination rate at 7.5 uM after 48 hr relative to control; type: functional, organism-based
Lactuca sativa [20] = assay: Herbicidal activity against Lactuca sativa var.Roman (lettuce) seedlings assessed as seed germination rate at 5 uM after 48 hr relative to control; type: functional, organism-based
[21] = system: Radical scavenging activity; assay: Antioxidant activity assessed as DPPH free radical scavenging activity at 5 to 100 uM after 30 min by TLC autographic assay; type: functional
Lactuca sativa [22] = assay: Herbicidal activity against Lactuca sativa var.Roman (lettuce) seedlings assessed as seed germination rate at 3 uM after 48 hr relative to control; type: functional, organism-based
Lactuca sativa [23] = assay: Herbicidal activity against Lactuca sativa var.Roman (lettuce) seedlings assessed as seed germination rate at 1 uM after 48 hr relative to control; type: functional, organism-based
Lactuca sativa [24] = assay: Herbicidal activity against Lactuca sativa var.Roman (lettuce) seedlings assessed as seed germination rate at 0.5 uM after 48 hr relative to control; type: functional, organism-based
Lactuca sativa [25] = assay: Herbicidal activity against Lactuca sativa var.Roman (lettuce) seedlings assessed as root length at 75 uM after 120 hr (reference value: 18 to 19 mm); type: functional, organism-based
Lactuca sativa [26] = assay: Herbicidal activity against Lactuca sativa var.Roman (lettuce) seedlings assessed as root length at 50 uM after 120 hr (reference value: 18 to 19 mm); type: functional, organism-based
Lactuca sativa [27] = assay: Herbicidal activity against Lactuca sativa var.Roman (lettuce) seedlings assessed as root length at 25 uM after 120 hr (reference value: 18 to 19 mm); type: functional, organism-based
Lactuca sativa [28] = assay: Herbicidal activity against Lactuca sativa var.Roman (lettuce) seedlings assessed as root length at 10 uM after 120 hr (reference value: 18 to 19 mm); type: functional, organism-based
Lactuca sativa [29] = assay: Herbicidal activity against Lactuca sativa var.Roman (lettuce) seedlings assessed as root length at 5 uM after 120 hr (reference value: 18 to 19 mm); type: functional, organism-based
Lactuca sativa [30] = assay: Herbicidal activity against Lactuca sativa var.Roman (lettuce) seedlings assessed as shoot length at 75 uM after 120 hr (reference value: 27 to 31 mm); type: functional, organism-based
Lactuca sativa [31] = assay: Herbicidal activity against Lactuca sativa var.Roman (lettuce) seedlings assessed as shoot length at 50 uM after 120 hr (reference value: 27 to 31 mm); type: functional, organism-based
Lactuca sativa [32] = assay: Herbicidal activity against Lactuca sativa var.Roman (lettuce) seedlings assessed as shoot length at 25 uM after 120 hr (reference value: 27 to 31 mm); type: functional, organism-based
Lactuca sativa [33] = assay: Herbicidal activity against Lactuca sativa var.Roman (lettuce) seedlings assessed as shoot length at 10 uM after 120 hr (reference value: 27 to 31 mm); type: functional, organism-based
Lactuca sativa [34] = assay: Herbicidal activity against Lactuca sativa var.Roman (lettuce) seedlings assessed as shoot length at 5 uM after 120 hr (reference value: 27 to 31 mm); type: functional, organism-based
Phaseolus vulgaris [35] = assay: Herbicidal activity against Phaseolus vulgaris assessed as inhibition of mitochondrial oxygen uptake; type: functional, organism-based; conditions: read-out: I50
Lolium multiflorum [36] = assay: Herbicidal activity against Lolium multiflorum var. Gulf (Italian ryegrass) assessed as inhibition of seed germination after 48 hr; type: functional, organism-based; conditions: read-out: I50
Trifolium pratense [37] = assay: Herbicidal activity against Trifolium pratense var. Kenland (red clover) assessed as inhibition of seed germination after 48 hr; type: functional, organism-based; conditions: read-out: I50
Lactuca sativa [38] = assay: Herbicidal activity against Lactuca sativa var.Roman (lettuce) assessed as inhibition of seed germination after 48 hr; type: functional, organism-based; conditions: read-out: I50
Artemia salina [39] = assay: Toxicity in Artemia salina (brine shrimp) larvae assessed as mortality; type: organism-based; conditions: in vivo
How it was run: (§2)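 Brine shrimp lethality test on *Artemia salina* larvae, run across several concentrations up to a top level of 1000 µM. Mortality was scored at each concentration, and LC50 values in µM were derived from the concentration–mortality data.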

Phaseolus vulgaris [40] = assay: Herbicidal activity against Phaseolus vulgaris assessed as inhibition of seed respiration during germination; type: functional, organism-based; conditions: read-out: I50
Artemia salina [41] = assay: Toxicity in Artemia salina (brine shrimp) larvae assessed as mortality at 20 uM; type: organism-based; conditions: in vivo; how it was run: as §2
Artemia salina [42] = assay: Toxicity in Artemia salina (brine shrimp) larvae assessed as mortality at 200 uM; type: organism-based; conditions: in vivo; how it was run: as §2
Artemia salina [43] = assay: Toxicity in Artemia salina (brine shrimp) larvae assessed as mortality at 100 uM; type: organism-based; conditions: in vivo; how it was run: as §2
Artemia salina [44] = assay: Toxicity in Artemia salina (brine shrimp) larvae assessed as mortality at 500 to 1000 uM; type: organism-based; conditions: in vivo; how it was run: as §2

O=c1c(O)c(-c2ccc(O)c(O)c2)oc2cc(O)cc(O)c12
Activity [1]: Active

TRIS(2-THIENYL)BISMUTH [listing 1 of 2 here]
inhibition (Physalis ixocarpa): Active
inhibition (Trifolium pratense [2]): Dose-dependent effect
inhibition (Lactuca sativa [3]): Active
inhibition (Lactuca sativa [4]): 30%
inhibition (Lolium multiflorum [5]): inactive
Activity (Lolium multiflorum [6]): 30%
Activity (Lolium multiflorum [7]): 50%
Activity (Lolium multiflorum [8]): 76%
Activity (Lolium multiflorum [9]): 52%
Activity (Lolium multiflorum [10]): 88%
Activity (Lolium multiflorum [11]): 70%
Activity (Lolium multiflorum [12]): 37%
Activity (Lolium multiflorum [13]): 75%
Activity (Lolium multiflorum [14]): 46%
Activity (Lolium multiflorum [15]): 71%
Activity (Lolium multiflorum [16]): 82%
Activity (Lolium multiflorum [17]): 84%
Activity (Lactuca sativa [18]): 60%
Activity (Lactuca sativa [19]): 70%
Activity (Lactuca sativa [20]): 80%
Activity [21]: inactive
Activity (Lactuca sativa [22]): 85%
Activity [1]: Active
Activity (Lactuca sativa [23]): 90%
Activity (Lactuca sativa [24]): 90%
Activity (Lactuca sativa [25]): 0 mm
Activity (Lactuca sativa [26]): 2 mm
Activity (Lactuca sativa [27]): 3 mm
Activity (Lactuca sativa [28]): 5 mm
Activity (Lactuca sativa [29]): 36 mm
Activity (Lactuca sativa [30]): 0 mm
Activity (Lactuca sativa [31]): 5 mm
Activity (Lactuca sativa [32]): 7 mm
Activity (Lactuca sativa [33]): 9 mm
Activity (Lactuca sativa [34]): 33 mm

TRIS(2-THIENYL)BISMUTH [listing 2 of 2 here]
IC50 (Trifolium pratense [2]): 13.5 µM
IC50 (Phaseolus vulgaris [35]): 35 µM
IC50 (Lolium multiflorum [36]): 36 µM
IC50 (Trifolium pratense [37]): 12.4 µM
IC50 (Lactuca sativa [38]): 49.7 µM
LC50 (Artemia salina [39]): > 1000 µM

TRIS(2-FURYL)BISMUTH
IC50 (Trifolium pratense [2]): 6.3 µM
IC50 (Phaseolus vulgaris [40]): 1.1 µM
IC50 (Phaseolus vulgaris [35]): 10 µM
IC50 (Lolium multiflorum [36]): 20 µM
IC50 (Trifolium pratense [37]): 4.6 µM
IC50 (Lactuca sativa [38]): 16.1 µM
mortality (Artemia salina [41]): 12.28%
mortality (Artemia salina [42]): 68.96%
mortality (Artemia salina [43]): 50.9%
LC50 (Artemia salina [39]): 99 µM
mortality (Artemia salina [44]): 100%
